Reference: ChEMBL document CHEMBL1123037, “Anticonvulsant activity of some 4-aminobenzanilides” (J Med Chem, 1985)

Legend:
Mus musculus [1] = test: Toxicity tested by rotarod test for neurologic deficit at interval of 30 min when 600 mg/kg was administered intraperitoneally; no activity; type: organism-based; design: dose 600 mg/kg, route intraperitoneal; conditions: in vivo, ip, 0.5 h
In short: (§1)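 Male Carworth Farms number-one mice dosed ip with compound in 30% polyethylene glycol 400. Each mouse was placed on a 1-in.-diameter knurled plastic rod rotating at 6 rpm. Neurologic toxicity was scored as failure to stay on the rod for 1 min. Screening doses were 30, 100, 300 and sometimes 600 mg/kg, tested at 30 min and 4 h. TD50 was read by the graphical method.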

Mus musculus [2] = test: Toxicity tested by rotarod test for neurologic deficit at interval of 4 hr when 600 mg/kg was administered intraperitoneally; no activity; type: organism-based; design: dose 600 mg/kg, route intraperitoneal; conditions: in vivo, ip; in short: as §1
Mus musculus [3] = test: Effective dose was evaluated for its anticonvulsant activity against subcutaneous induced metrazole convulsions in mice; activity value ranges from 38.83-46.00; type: functional; conditions: sc
[4] = Toxic dose was determined by the rotarod test in mice activity value ranges from 153.02-189.96; type: toxicity, organism-based; conditions: mouse, in vivo
[5] = Protective index as the ratio of TD50 value against scMET to that of ED50 value against scMET.; type: ADME; conditions: read-out: PI
In short: (§2)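 Protective index = rotorod TD50 divided by ED50 (MES or scMet), both from ip dosing in male Carworth Farms number-one mice, medians obtained graphically.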

[6] = Protective index as the ratio of TD50 value against MES to that of ED50 value against MES.; type: ADME; conditions: read-out: PI; in short: as §2
Mus musculus [7] = test: Toxicity tested by rotarod test for neurologic deficit at interval of 30 min when 300 mg/kg was administered intraperitoneally; shows activity; type: organism-based; design: dose 300 mg/kg, route intraperitoneal; conditions: in vivo, ip, 0.5 h; in short: as §1
Mus musculus [8] = test: Toxicity tested by rotarod test for neurologic deficit at interval of 4 hr when 600 mg/kg was administered intraperitoneally; shows activity; type: organism-based; design: dose 600 mg/kg, route intraperitoneal; conditions: in vivo, ip; in short: as §1
[9] = Toxic dose was determined by the rotarod test in mice; activity value ranges from 130.89-161.13; type: toxicity, organism-based; conditions: mouse, in vivo
Mus musculus [10] = species on record: Mus musculus; test: Effective dose evaluated against maximal electric seizures (MES) or convulsions in mice; activity value ranges from 39.77-53.41; type: functional
Mus musculus [11] = species on record: Mus musculus; test: Effective dose evaluated against maximal electric seizures (MES) or convulsions in mice;activity value ranges from 66.58-109.74; type: functional
[12] = Toxic dose was determined by the rotarod test in mice; type: toxicity, organism-based; conditions: mouse, in vivo
[13] = Toxic dose was determined by the rotarod test in mice; activity value ranges from 40.62-57.10; type: toxicity, organism-based; conditions: mouse, in vivo
Mus musculus [14] = species on record: Mus musculus; test: Effective dose evaluated against maximal electric seizures (MES) or convulsions in mice; activity value ranges from 14.70-19.13; type: functional
Mus musculus [15] = test: Toxicity tested by rotarod test for neurologic deficit at interval of 4 hr when 100 mg/kg was administered intraperitoneally; shows activity; type: organism-based; design: dose 100 mg/kg, route intraperitoneal; conditions: in vivo, ip; in short: as §1
Mus musculus [16] = test: Toxicity tested by rotarod test for neurologic deficit at interval of 30 min when 30 mg/kg was administered intraperitoneally; shows activity; type: organism-based; design: dose 30 mg/kg, route intraperitoneal; conditions: in vivo, ip, 0.5 h; in short: as §1
Mus musculus [17] = test: Toxicity tested by rotarod test for neurologic deficit at interval of 30 min when 100 mg/kg was administered intraperitoneally; shows activity; type: organism-based; design: dose 100 mg/kg, route intraperitoneal; conditions: in vivo, ip, 0.5 h; in short: as §1
Mus musculus [18] = species on record: Mus musculus; test: Effective dose evaluated against maximal electric seizures (MES) or convulsions in mice; activity value ranges from 12.50-31.75; type: functional
[19] = Toxic dose was determined by the rotarod test in mice; activity value ranges from 88.85-119.90; type: toxicity, organism-based; conditions: mouse, in vivo
Mus musculus [20] = test: Toxicity tested by rotarod test for neurologic deficit at interval of 4 hr when administered intraperitoneally; LD50 < 600 mg/kg; type: organism-based; design: dose 600 mg/kg, route intraperitoneal; conditions: in vivo, ip
[21] = Toxic dose was determined by the rotarod test in mice; activity value ranges from 98.01-127.65; type: toxicity, organism-based; conditions: mouse, in vivo
Mus musculus [22] = test: Toxicity tested by rotarod test for neurologic deficit at interval of 4 hr when 300 mg/kg was administered intraperitoneally; shows activity; type: organism-based; design: dose 300 mg/kg, route intraperitoneal; conditions: in vivo, ip; in short: as §1
Mus musculus [23] = test: Effective dose was evaluated for its anticonvulsant activity against subcutaneous induced metrazole convulsions in mice; activity value ranges from 122.64-177.02; type: functional; conditions: sc
Mus musculus [24] = species on record: Mus musculus; test: Effective dose evaluated against maximal electric seizures (MES) or convulsions in mice; activity value ranges from 246.97-337.89; type: functional
Mus musculus [25] = species on record: Mus musculus; test: Effective dose evaluated against maximal electric seizures (MES) or convulsions in mice; activity value ranges from 38.02-50.30; type: functional
[26] = Toxic dose was determined by the rotarod test in mice; activity value ranges from 156.61-251.07; type: toxicity, organism-based; conditions: mouse, in vivo
Mus musculus [27] = test: Anticonvulsant activity of 600 mg/kg of compound against subcutaneous induced metrazole convulsions at interval of 4 hr administered intraperitoneally in mice; compound does not show activity; type: functional, organism-based; design: dose 600 mg/kg
Mus musculus [28] = test: Anticonvulsant activity of 600 mg/kg of compound against subcutaneous induced metrazole convulsions at interval of 30 min administered intraperitoneally in mice; compound shows activity; type: functional, organism-based; design: dose 600 mg/kg
Mus musculus [29] = test: Anticonvulsant activity of 600 mg/kg after 4 hr of intraperitoneal administration in mice against maximum electroshock seizures (MES); compound shows activity; type: functional, organism-based; design: dose 600 mg/kg
Mus musculus [30] = test: Anticonvulsant activity of 300 mg/kg after 30 min. of intraperitoneal administration in mice against maximum electroshock seizures (MES); compound shows activity; type: functional, organism-based; design: dose 300 mg/kg
Mus musculus [31] = test: Toxicity tested by rotarod test for neurologic deficit at interval of 30 min when 600 mg/kg was administered intraperitoneally; shows activity; type: organism-based; design: dose 600 mg/kg, route intraperitoneal; conditions: in vivo, ip, 0.5 h; in short: as §1
Mus musculus [32] = species on record: Mus musculus; test: Effective dose evaluated against maximal electric seizures (MES) or convulsions in mice; activity value ranges from 2.18-3.07; type: functional
[33] = Toxic dose was determined by the rotarod test in mice; activity value ranges from 556.77-815.69; type: toxicity, organism-based; conditions: mouse, in vivo
Mus musculus [34] = species on record: Mus musculus; test: Effective dose evaluated against maximal electric seizures (MES) or convulsions in mice; activity value ranges from 56.16-105.53; type: functional

## Cc1ccc(C)c(NC(=O)c2ccc(N)cc2)c1
Mus musculus [1]
  Toxicity: No activity
Mus musculus [2]
  Toxicity: No activity

## CC(NC(=O)c1ccc(N)cc1)c1ccccc1 (centres undefined)
Mus musculus [3]
  ED50: 41.8 mg/kg
[4]
  TD50: 171 mg/kg
[5]
  selectivity ratio: 4.1
[6]
  selectivity ratio: 9.5

## Cc1cccc(NC(=O)c2ccc(N)cc2)c1
Mus musculus [7]
  Toxicity: Activity
[5]
  selectivity ratio: 1.62
Mus musculus [8]
  Toxicity: Activity
[6]
  selectivity ratio: 3.03
[9]
  TD50: 143 mg/kg
Mus musculus [10]
  ED50: 47 mg/kg

## Cc1cccc(C(C)C)c1NC(=O)c1ccc(N)cc1
Mus musculus [11]
  ED50: 86.1 mg/kg
Mus musculus [1]
  Toxicity: No activity
[6]
  selectivity ratio: > 17.4
[12]
  TD50: > 1500 mg/kg

## CCc1cccc(C(C)C)c1NC(=O)c1ccc(N)cc1
[13]
  TD50: 49.1 mg/kg
Mus musculus [14]
  ED50: 16.7 mg/kg
[6]
  selectivity ratio: 2.95
Mus musculus [15]
  Toxicity: Activity
Mus musculus [16]
  Toxicity: Activity

## Cc1ccc(NC(=O)c2ccc(N)cc2)cc1
Mus musculus [17]
  Toxicity: Activity
Mus musculus [8]
  Toxicity: Activity

## Cc1cccc(NC(=O)c2ccc(N)cc2)c1C
Mus musculus [17]
  Toxicity: LD50 < 600 mg/kg
Mus musculus [18]
  ED50: 25.2 mg/kg
[19]
  TD50: 104 mg/kg
[6]
  selectivity ratio: 4.11
Mus musculus [20]
  Toxicity: LD50 < 600 mg/kg

## Nc1ccc(C(=O)Nc2ccccc2)cc1
[21]
  TD50: 111 mg/kg
Mus musculus [17]
  Toxicity: Activity
Mus musculus [22]
  Toxicity: Activity
[5]
  selectivity ratio: 1.88
[6]
  selectivity ratio: 2.2

## CCCC(CCC)C(=O)O [VALPROIC ACID]
Mus musculus [23]
  ED50: 149 mg/kg
Mus musculus [24]
  ED50: 272 mg/kg

## Cc1ccc(NC(=O)c2ccc(N)cc2)cc1C
Mus musculus [17]
  Toxicity: Activity
[5]
  selectivity ratio: 2.4
Mus musculus [8]
  Toxicity: Activity
Mus musculus [25]
  ED50: 42.3 mg/kg
[6]
  selectivity ratio: 4.59
[26]
  TD50: 194 mg/kg

## Cc1ccc(NC(=O)c2ccc(N)cc2)c(C)c1
Mus musculus [27]
  Activity: No activity
Mus musculus [28]
  Activity: No activity
Mus musculus [29]
  Activity: No activity
Mus musculus [30]
  Activity: No activity
Mus musculus [31]
  Toxicity: No activity
Mus musculus [2]
  Toxicity: No activity

## Cc1cccc(C)c1NC(=O)c1ccc(N)cc1 [AMELTOLIDE]
Mus musculus [32]
  ED50: 2.6 mg/kg
Mus musculus [15]
  Toxicity: Activity
Mus musculus [16]
  Toxicity: Activity

## Cc1cc(C)cc(NC(=O)c2ccc(N)cc2)c1
Mus musculus [1]
  Toxicity: No activity
Mus musculus [2]
  Toxicity: No activity

## CC(C)c1ccccc1NC(=O)c1ccc(N)cc1
[33]
  TD50: 709 mg/kg
Mus musculus [31]
  Toxicity: No activity
[6]
  selectivity ratio: 8.7
Mus musculus [2]
  Toxicity: No activity
Mus musculus [34]
  ED50: 81.5 mg/kg

## Cc1ccccc1NC(=O)c1ccc(N)cc1
Mus musculus [7]
  Toxicity: Activity
Mus musculus [16]
  Toxicity: Activity
